Measurements reported in the RNAGym collection of RNA variant scans (doi:10.1126/science.aae0568).
Variants at the floor of the assay were thinned out.

B1: tRNA (parent)
chain: GUUCCGUUGGCGUAAUGGUAACGCGUCUCCCUCCUAAGGAGAAGACUGCGGGUUCGAGUCCCGUACGGAACG

Variants of: B1
Test: yeast fitness relative to wild type (ratio to wild type); higher = fitter; tRNA-Arg(CCU), competitive growth, 37 C, YPD
Procedure, shortened: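 Amplicons of the tRNA-Arg(CCU) gene were sequenced, 100-nucleotide paired-end, from the start population and from each end population of a pooled yeast competition. The competition, in six parallel replicates, lasted 24 hours in YPD at 37°C. Fitness relative to wild type was calculated from changes in genotype frequencies. Genotypes had to have ≥ 100 starting reads, and estimates < 0.5 were set to 0.5.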

Point of comparison: C22A C62U, yeast fitness 0.935. Against it:
- C22A C66A G67A — lower, ≤ 0.5
- C22A G41A G50A — lower, ≤ 0.5
- C22G A40U A43U C61U — lower, ≤ 0.5
- C22A G25A G48A C61G — lower, ≤ 0.5
- C22A U28A U47G — lower, ≤ 0.5
- C22A G25A G68A — lower, 0.676
- C22G C24U C31U A40U U59A C61A — lower, ≤ 0.5
- C22A C31U A45G — lower, 0.667
- C22G A45G — lower, 0.867
- C22G A43U C62U — lower, 0.56
- C22A A36U — lower, 0.586
- C22A A43U C60A — lower, ≤ 0.5
- C22G C24G G50A A69C — lower, 0.574
- C22A C49A — lower, 0.669
- C22A C49U — higher, 1.13
- C22A C49G — lower, 0.646
- C22G A36C C55U C60A C62G A69U — lower, 0.563
- C22G A36C U47A C66G — lower, ≤ 0.5
- C22A C33G A43C A69C — lower, ≤ 0.5
- C22A C24G G67C G68A — lower, ≤ 0.5
- A21U U26G G50C — lower, 0.586
- C22A C29U C49U — lower, 0.622
- C22A G25A C31G G48C — lower, ≤ 0.5
- C22G C24A G68C — lower, ≤ 0.5
- C22A A37C G56C — lower, ≤ 0.5
- C22A G51C — lower, 0.719
- C22A G23A C33U C34G G51A — lower, ≤ 0.5
- C22A A36U G68C — lower, ≤ 0.5
- A21U G56A G67A — lower, ≤ 0.5
- C22A A65U A70G — lower, 0.662
- C22A U47A C55A — lower, ≤ 0.5
- C22G A57C — lower, 0.684
- C22G A57G — lower, 0.676
- A21U U28G U59G — lower, 0.609
- C22A U47C C55G — lower, 0.536
- C22G A45U G48C A57C G67U — lower, ≤ 0.5
- C22A C24G A43U C62A — lower, ≤ 0.5
- C22G C24A C61G C66A — lower, ≤ 0.5
- C22G A42U — lower, 0.699
- C22G A42G — lower, 0.716
- C22G A37G C60A A70G — lower, 0.501
- C22G C27G A43U A45C U54A — lower, ≤ 0.5
- A21U C62A — lower, 0.613
- A21U C62U — lower, 0.716
- C22G C24G C27G — lower, 0.766
- A21U G39C U47A — lower, 0.512
- A21U G25A G50A G68U — lower, ≤ 0.5
- A21U G25A G68U — lower, 0.547
- C22A U47A G48A A70G — lower, ≤ 0.5
- C22A U54C — lower, 0.917
- C22A C29U C66G — lower, ≤ 0.5
- A21U G44C — lower, 0.769
- A21U C55U G68C — lower, ≤ 0.5
- C22A G23A C34U A57C C66U A69C — lower, 0.548
- A21U G56C — lower, 0.579
- C22A C33A A36U U53A U54A — lower, 0.551
- C22A A42U C62U — lower, 0.549
- A21U U32G U59C G68A — lower, ≤ 0.5
- C22A U47C — lower, 0.882
- C22G A45U C49G A65U — lower, ≤ 0.5
- C22A U28A C30A — lower, 0.72
- C22A G25C C62A — lower, 0.559
- C22A C46U C49G — lower, 0.527
- C22G A65U — higher, 1.03
- C22G A65G — lower, 0.932
- C22A U47A A65G — lower, 0.573
- C22A U47A A65U — lower, ≤ 0.5
- A21U G39U A43C G63A — lower, ≤ 0.5
- C22A U26A U54C C61A — lower, 0.612
- C22G A57G A65G — lower, 0.624
- A21U U26C — lower, 0.657
- C22A C31G U35A — lower, 0.558
- C22A C24G G52A G67C G68A — lower, ≤ 0.5
- C22G C24U C29U C33U A37C G52A C66U — lower, ≤ 0.5
- C22G A45C A65C — lower, ≤ 0.5
- C22A C27U A43G C46G C49U A69C — lower, ≤ 0.5
- C22G C24U U28A C31G C55A G68C — lower, ≤ 0.5
- C22A G23A C33U C34G C60A — lower, ≤ 0.5
- A21U G25A A69C — lower, 0.605
- A21U U26A A70C — lower, ≤ 0.5
- C22A C27U A57U — lower, ≤ 0.5
- C22A G39C A43U U53C — lower, 0.723
- C22A G23A C33U A42U — lower, ≤ 0.5
